This is an account of results in ChEMBL document CHEMBL3994578, “Optimization of benzoquinone and hydroquinone derivatives as potent inhibitors of human 5-lipoxygenase” (Eur J Med Chem, 2017).

The source made the active and inactive calls. No cut-off for these calls is given here.

The target of test [1] is T1, Polyunsaturated fatty acid 5-lipoxygenase (Homo sapiens, UniProt P09917).
T1 sequence (P09917 whole entry): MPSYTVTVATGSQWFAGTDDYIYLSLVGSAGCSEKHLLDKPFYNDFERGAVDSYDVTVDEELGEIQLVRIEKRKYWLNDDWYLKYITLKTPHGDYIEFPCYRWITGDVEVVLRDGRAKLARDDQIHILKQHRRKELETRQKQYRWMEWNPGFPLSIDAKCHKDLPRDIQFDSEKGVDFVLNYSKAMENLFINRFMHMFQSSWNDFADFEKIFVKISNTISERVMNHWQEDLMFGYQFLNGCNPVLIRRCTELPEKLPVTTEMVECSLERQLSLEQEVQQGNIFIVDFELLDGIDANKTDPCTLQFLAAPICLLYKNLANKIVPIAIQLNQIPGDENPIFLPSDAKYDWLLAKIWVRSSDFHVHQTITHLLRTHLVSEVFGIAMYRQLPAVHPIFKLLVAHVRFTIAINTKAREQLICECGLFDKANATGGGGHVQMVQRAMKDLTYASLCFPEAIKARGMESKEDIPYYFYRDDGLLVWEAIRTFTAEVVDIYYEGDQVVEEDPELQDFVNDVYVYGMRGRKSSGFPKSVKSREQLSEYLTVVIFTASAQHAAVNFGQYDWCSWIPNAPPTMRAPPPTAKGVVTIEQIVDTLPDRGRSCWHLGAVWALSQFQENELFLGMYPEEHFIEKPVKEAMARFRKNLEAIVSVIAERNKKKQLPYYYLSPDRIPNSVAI
As to the kind of experiment: Inhibition of recombinant human 5-lipoxygenase expressed in Escherichia coli BL21 using arachidonic acid as substrate preincubated for 15 mins followed by substrate addition measured after 10 mins by RP-HPLC method. Put shortly: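 5-LO expressed in E. coli BL21 (pT3-5-LO) was semi-purified on ATP-agarose; 0.5 µg was used in 1 mL PBS with 1 mM EDTA and 1 mM ATP. Compound or 0.1% DMSO was preincubated 15 min at 4 °C, then samples were prewarmed 30 s at 37 °C. Reaction was started with 2 mM CaCl2 plus 20 μM AA and run 10 min at 37 °C. It was stopped with cold methanol, and products were measured by RP-HPLC. IC50 was read graphically from 4-5 concentrations; n = 3-4.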

Test [2] concerns the target T1, Polyunsaturated fatty acid 5-lipoxygenase. As to the kind of experiment: Inhibition of 5-lipoxygenase in human neutrophils assessed as inhibition of A23187-induced product formation using arachidonic acid as substrate preincubated for 15 mins followed by substrate and A23187 addition measured after 10 mins by RP-HPLC method. The essentials: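 Freshly isolated human neutrophils (5×10^6, from leukocyte concentrates by dextran sedimentation and Nycoprep) were taken up in 1 mL PBS pH 7.4 with 1 mg/mL glucose and 1 mM CaCl2. Cells were preincubated 15 min at 37 °C with compound or 0.1% DMSO, then stimulated with 2.5 μM A23187 plus 20 μM arachidonic acid for 10 min at 37 °C. The reaction was stopped with methanol on ice, and LTB4 all-trans isomers and 5-H(P)ETE were measured by RP-HPLC. IC50 was read graphically from 4-5 concentrations; 3-4 independent experiments.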

Test [3] concerns Mus musculus. As to the kind of experiment: Anti-inflammatory activity in CD-1 mouse model of Zymosan-induced peritonitis assessed as LTC4 level in peritoneal lavage at 1 mg/kg, ip pretreated for 30 mins followed by Zymosan injection measured after 30 mins by EIA (reference value: 10.48 +/- 1.72 ng/ml). Format: functional.
The target of test [4] is T2, Polyunsaturated fatty acid 5-lipoxygenase (Homo sapiens) (UniProt P09917).
T2 sequence (whole entry): T1 sequence (P09917 whole entry)
The test can be described thus: Non-competitive inhibition of recombinant human 5-lipoxygenase expressed in Escherichia coli BL21 using varying levels of arachidonic acid as substrate preincubated for 15 mins followed by substrate addition measured after 10 mins by RP-HPLC method. The essentials: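 Semi-purified recombinant 5-LO (0.5 µg, E. coli BL21) in PBS with 1 mM EDTA and 1 mM ATP was preincubated 15 min at 4 °C with compound or 0.1% DMSO, then prewarmed 30 s at 37 °C. Reaction was started with 2 mM CaCl2 plus varying arachidonic acid concentrations and run 10 min at 37 °C. Products were measured by RP-HPLC as percent of control; n = 3.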

Test [5] relates to Mus musculus. As to the kind of experiment: Anti-inflammatory activity in CD-1 mouse model of Zymosan-induced peritonitis assessed as inflammatory cells in peritoneal lavage at 1 mg/kg, ip pretreated for 30 mins followed by Zymosan injection measured after 4 hrs (reference value: 7 +/- 0.47 10^6No_unit). Type of test: functional.
For test [6], the system named is Mus musculus. As to the kind of experiment: Anti-inflammatory activity in CD-1 mouse assessed as inhibition of carrageenan-induced paw edema at 1 mg/kg, ip pretreated for 30 mins followed by carrageenan injection measured up to 48 hrs by hydroplethismometric method. Type of test: functional, organism-based. Put shortly: (§1)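 Male CD-1 mice (35–40 g), n = 6 per group, given compound or vehicle (DMSO) i.p. 30 min before a subplantar injection of 50 μL 1% (w/v) carrageenan under light enflurane anaesthesia. Paw volume was read by hydroplethysmometer before injection (basal) and at 2, 4, 6, 24, 48 and 72 h. Data are mean ± SEM; two-way ANOVA with Bonferroni post test.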

Test [7] has as its system Mus musculus. The test can be described thus: Anti-inflammatory activity in CD-1 mouse assessed as inhibition of carrageenan-induced paw edema at 1 mg/kg, ip pretreated for 30 mins followed by carrageenan injection measured after 4 hrs by hydroplethismometric method relative to control. Type of test: functional. As to conditions: CD-1, ip. Put shortly:
as §1
On the technique in general: The carrageenan paw model is a standard test of acute inflammation.

Test [8] relates to Mus musculus. As to the kind of experiment: Anti-inflammatory activity in CD-1 mouse model of Zymosan-induced peritonitis assessed as inflammatory cells in peritoneal lavage at 10 mg/kg, ip pretreated for 30 mins followed by Zymosan injection measured after 4 hrs (reference value: 7 +/- 0.47 10^6No_unit). Format: functional.
For test [9], the system named is Mus musculus. As to the kind of experiment: Anti-inflammatory activity in CD-1 mouse model of Zymosan-induced peritonitis assessed as LTC4 level in peritoneal lavage at 10 mg/kg, ip pretreated for 30 mins followed by Zymosan injection measured after 30 mins by EIA (reference value: 10.48 +/- 1.72 ng/ml). Type of test: functional.
Test [10] relates to Mus musculus. As to the kind of experiment: Anti-inflammatory activity in CD-1 mouse assessed as inhibition of carrageenan-induced paw edema at 1 mg/kg, ip pretreated for 30 mins followed by carrageenan injection measured up to 72 hrs by hydroplethismometric method. Format: functional, organism-based. The essentials: as §1

Regarding `CCCCCCCCCCCCCc1c(O)c(OC)cc(O)c1OC`, the figures for the IC50 in test [1] and in test [2] were 260 nM and 310 nM, respectively.
With `CCCCCCCCCCCCCC1=C(OC)C(OC)=CC(=O)C1=O`, the Activity in the test on Mus musculus [3] was 0.14 ng/mL; in the test with Mus musculus [5], 3.78 10^6 cells. Also, the inhibition result (in test [4]; in the test with Mus musculus [6]) was “Active” in each case. In addition, in the test on Mus musculus [7], the inhibition in vivo at 1 mg/kg was 75%.
Turning to `COC1=CC(=O)C(OC)=C(C(O)CCCCCCCCCO)C1=O` (stereo not drawn), the IC50 amounted to 1460 nM in test [1] and 660 nM in test [2].
The corresponding values for `COC1=CC(=O)C(=O)C(CCCCCCCCO)=C1OC` are 220 nM and 150 nM.
The corresponding values for `COC1=CC(=O)C(=O)C(CCCCCCCCCCCO)=C1OC` are 1960 nM and 120 nM.
The corresponding values for `CCCCCCCCCCCCCc1c(O)c(O)cc(OC)c1O` are 290 nM and 1600 nM.
On to `COC1=CC(=O)C(OC)=C(C(CCCCCCCCCO)OC(C)=O)C1=O` (stereo not drawn), for which the IC50 worked out at 490 nM in [1] and 1620 nM in test [2].
Regarding `CC(c1cc2ccccc2s1)N(O)C(N)=O` (stereo not drawn) [ZILEUTON], the Activity is 2.88 10^6 cells in the test with Mus musculus [8] and 3.35 ng/mL with Mus musculus [9].
As for `COC1=CC(=O)C(OC)=C(CCCCCCCCCCCO)C1=O`, the IC50 in test [1] was 1510 nM; in test [2], 200 nM.
The corresponding values for `COC1=CC(=O)C(=O)C(CCCCCCCCCCO)=C1OC` are 1080 nM and 360 nM.
For the molecule `COC1=CC(=O)C(OC)=C(CCCCCCCCCCO)C1=O`, the IC50 was 1750 nM in test [1] and 550 nM in [2].
In the case of `CCCCCCCCCCCCc1c(O)c(O)cc(OC)c1OC`, the IC50 turned out to be 240 nM in test [1] and 90 nM in [2].
`CCCCCCCCCCCc1c(O)c(O)cc(OC)c1OC`: the results for the IC50 in test [1] and in test [2] were 100 nM and 30 nM, respectively.
Regarding `CCCCCCCCCCCCCc1c(O)c(O)cc(OC)c1OC`, the Activity is 1.58 ng/mL in the test with Mus musculus [3] and 3.08 10^6 cells with Mus musculus [5]. Also, the inhibition result (in the test with Mus musculus [10]; in [4]) was “Active” each time. For the same molecule, the IC50 is 60 nM in [1] and 28 nM in test [2]. The inhibition in vivo at 1 mg/kg in the test with Mus musculus [7] was 77.4%.
As for `COC1=CC(=O)C(OC)=C(CCCCCCCCO)C1=O`, the 50% inhibitory concentration (IC50) in [1] came out at 1840 nM; in test [2], 330 nM.

As usually defined, the IC50 is the concentration needed to halve the response being measured. As usually defined, the inhibition in vivo is how much of the control response was suppressed.
